Laboratory results from ChEMBL document CHEMBL3352465, “The SAR development of substituted purine derivatives as selective CB2 agonists for the treatment of chronic pain” (Bioorg Med Chem Lett, 2014).
Values after ≈ are worked out from the molar mass of the structure shown. Active and inactive are the calls of the source. The rule behind the calls is not given here.

Assays:
[1] = Drug metabolism in dog liver microsomes at 2 uM after 0.5 hr by LC/MS/MS analysis; type: ADME, Canis lupus familiaris; conditions: read-out: Drug metabolism
Cannabinoid receptor 2 [2] = target: T1, Cannabinoid receptor 2 (Homo sapiens, UniProt P34972); assay: Agonist activity at human CB2 receptor expressed in CHO cells by [35S]-GTPgammaS binding assay; type: functional, cell-based
Cannabinoid receptor 2 [3] = target: T1, Cannabinoid receptor 2; assay: Agonist activity at human CB2 receptor expressed in CHO cells by [35S]-GTPgammaS binding assay relative to control; type: functional, cell-based
[4] = Drug metabolism in rat liver microsomes at 2 uM after 0.5 hr by LC/MS/MS analysis; type: ADME; conditions: read-out: Drug metabolism
[5] = Drug metabolism in human liver microsomes at 2 uM after 0.5 hr by LC/MS/MS analysis; type: ADME; conditions: read-out: Drug metabolism
Cannabinoid receptor 1 = Cannabinoid receptor 1 (Homo sapiens, UniProt P21554); assay: Agonist activity at human CB1 receptor expressed in Sf9 cells by [35S]-GTPgammaS binding assay; type: functional
Rattus norvegicus [6] = species on record: Rattus norvegicus; assay: Inhibition of GABA gated chloride channel in rat cortex at 10 uM by radioligand binding assay
How it was run: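 Radioligand binding to GABA-gated chloride channels from rat, run by an outside contract lab.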

[7] = Volume of distribution at steady state in Sprague-Dawley rat at 1 mg/kg, iv and 1 mg/kg, po; type: ADME, organism-based; conditions: in vivo, read-out: Vdss
How it was run: (§1)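 Plasma PK after intravenous and oral dosing at 1 mg/kg each route; male Sprague-Dawley rats and male Beagle dogs. Clearance and steady-state volume from the iv leg, half-life and bioavailability from the po leg.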

Rattus norvegicus [8] = assay: Analgesic activity in monoiodoacetic acid-induced joint pain rat model assessed as inhibition of differential weight bearing capacity at 1 mg/kg, po administered 20 days post MIA challenge co-administered with 3 mg/kg SR-144528 relative to vehicle treated control; type: functional, organism-based
How it was run: (§2)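 Rats got 0.3 mg MIA intra-articular into the right knee and saline into the left on day 0. On day 20 they were randomized and dosed po with vehicle (1% CMC in water with 0.25% Tween 80), agonist 1 mg/kg, SR-144528 3 mg/kg, or antagonist given 30 min before agonist. Incapacitance (differential hind-limb weight bearing) was read 2 h after agonist; n = 6/group; Dunnett's test versus vehicle.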

Rattus norvegicus [9] = assay: Analgesic activity in monoiodoacetic acid-induced joint pain rat model assessed as inhibition of differential weight bearing capacity at 1 mg/kg, po administered 20 days post MIA challenge relative to vehicle treated control; type: functional, organism-based; parameters: dose 1 mg/kg; how it was run: as §2
Cytochrome P450 3A4 = Cytochrome P450 3A4 (Homo sapiens, UniProt P08684); assay: Effect on CYP3A4 (unknown origin) up to 10 uM; type: ADME
[10] = Drug excretion in rat urine assessed as sulfate metabolite; type: ADME
Rattus norvegicus [11] = assay: Analgesic activity in monoiodoacetic acid-induced joint pain rat model assessed as inhibition of differential weight bearing capacity at 1 mg/kg, po bid for 5 days starting 20 days post MIA challenge relative to vehicle treated control; type: functional, organism-based; parameters: dose 1 mg/kg
How it was run: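 MIA knee-joint pain model in rats; repeat oral dosing at 1.0 mg/kg bid for 5 days. Incapacitance efficacy was compared between day 1 and day 5, and plasma exposures were monitored over the period.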

[12] = Clearance in Beagle dog at 1 mg/kg, iv; type: ADME, organism-based, Canis lupus familiaris; parameters: dose 1 mg/kg, route intravenous; conditions: in vivo
Rattus norvegicus [13] = assay: Analgesic activity in monoiodoacetic acid-induced joint pain rat model assessed as inhibition of differential weight bearing capacity compound administered orally post MIA challenge measured 2 hrs after compound dose on day 12 post MIA challenge relative to vehicle treated control; type: functional; conditions: po
How it was run: (§3)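 MIA knee-joint pain in rats; oral doses of 0.1, 0.3 and 1 mg/kg, with diclofenac 5 mg/kg po as comparator. Differential hind-limb weight bearing was measured by incapacitance tester on day 12 post MIA, 2 h after dosing; n = 5/group; Student's t-test versus vehicle. ED50 was derived from the dose response.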

[14] = Clearance in Sprague-Dawley rat at 1 mg/kg, iv; type: ADME, organism-based; parameters: dose 1 mg/kg, route intravenous; conditions: in vivo
[15] = Cmax in Beagle dog at 1 mg/kg, iv and 1 mg/kg, po; type: ADME, organism-based, Canis lupus familiaris; conditions: in vivo; how it was run: as §1
Cytochrome P450 2D6 = Cytochrome P450 2D6 (Homo sapiens, UniProt P10635); assay: Effect on CYP2D6 (unknown origin) up to 10 uM; type: ADME
Rattus norvegicus [16] = assay: Toxicity in rat assessed as hypothermia up to 30 mg/kg, po; type: organism-based; parameters: dose 30 mg/kg, route oral; conditions: in vivo
How it was run: (§4)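 Rats were dosed orally up to 30 mg/kg and checked for hypothermia and for rotorod performance. CP-55,940 0.5 mg/kg ip served as positive control.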

[17] = Drug excretion in rat urine assessed as phase 2 glucuronide metabolite; type: ADME
CYP1A2 = target: T2, CYP1A2 (Homo sapiens, UniProt P05177); assay: Drug metabolism assessed as human CYP1A2-mediated compound turnover; type: ADME; conditions: recombinant enzyme, read-out: Drug metabolism
T2 sequence (P05177 whole entry): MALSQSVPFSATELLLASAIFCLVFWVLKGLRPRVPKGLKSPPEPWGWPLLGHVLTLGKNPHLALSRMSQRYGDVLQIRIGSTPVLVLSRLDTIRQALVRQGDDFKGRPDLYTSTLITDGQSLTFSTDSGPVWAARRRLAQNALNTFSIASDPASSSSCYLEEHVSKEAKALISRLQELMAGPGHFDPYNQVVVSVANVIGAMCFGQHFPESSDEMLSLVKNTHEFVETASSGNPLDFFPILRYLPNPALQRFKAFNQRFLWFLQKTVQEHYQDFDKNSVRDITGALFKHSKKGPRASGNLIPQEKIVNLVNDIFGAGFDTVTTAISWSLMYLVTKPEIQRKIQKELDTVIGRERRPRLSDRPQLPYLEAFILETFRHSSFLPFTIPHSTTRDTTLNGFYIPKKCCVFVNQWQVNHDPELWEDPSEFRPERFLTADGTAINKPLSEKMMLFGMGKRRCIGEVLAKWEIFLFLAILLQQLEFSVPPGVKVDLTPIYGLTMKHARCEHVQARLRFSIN
How it was run: (§5)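 Oxidative turnover was assessed with recombinant human P450 enzymes to identify which isoforms contribute to metabolite formation.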

CYP2C9 = CYP2C9 (Homo sapiens, UniProt P11712); assay: Drug metabolism assessed as human CYP2C9-mediated compound turnover; type: ADME; conditions: recombinant enzyme, read-out: Drug metabolism; how it was run: as §5
Rattus norvegicus [18] = assay: Toxicity in rat assessed as behavioral impairment up to 30 mg/kg, po by rotorod test; type: organism-based; parameters: dose 30 mg/kg, route oral; conditions: in vivo; how it was run: as §4
[19] = Oral bioavailability in Sprague-Dawley rat at 1 mg/kg; type: ADME, organism-based; conditions: in vivo; how it was run: as §1
[20] = Drug excretion in rat bile assessed as sulfate metabolite; type: ADME
[21] = Aqueous solubility of the compound at pH 6.5; type: physicochemical
How it was run: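 Aqueous solubility measured at pH 6.5.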

[22] = Lipophilicity, log P of the compound; type: physicochemical; conditions: octanol/water
[23] = Dissociation constant, pKa of the compound; type: physicochemical
MDCK = assay: Permeability across MDCK cells expressing human P-gp; type: ADME, cell-based, Canis lupus familiaris; conditions: dog
How it was run: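 Bi-directional permeability was measured across an MDCK line expressing human P-gp to test whether the compound is a P-gp substrate.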

[24] = Half life in Sprague-Dawley rat at 1 mg/kg, po; type: ADME, organism-based; parameters: dose 1 mg/kg, route oral; conditions: in vivo; how it was run: as §1
[25] = Oral bioavailability in Beagle dog at 1 mg/kg; type: ADME, organism-based, Canis lupus familiaris; conditions: in vivo; how it was run: as §1
[26] = AUC in Beagle dog at 1 mg/kg, iv and 1 mg/kg, po; type: ADME, organism-based, Canis lupus familiaris; conditions: plasma; how it was run: as §1
[27] = Drug excretion in rat bile assessed as phase 2 glucuronide metabolite; type: ADME
[28] = Volume of distribution at steady state in Beagle dog at 1 mg/kg, iv and 1 mg/kg, po; type: ADME, organism-based, Canis lupus familiaris; conditions: in vivo, read-out: Vdss; how it was run: as §1
[29] = AUC in Sprague-Dawley rat at 1 mg/kg, iv and 1 mg/kg, po; type: ADME, organism-based; conditions: plasma; how it was run: as §1
Cytochrome P450 1A2 = target: T3, Cytochrome P450 1A2 (Homo sapiens, UniProt P05177); assay: Effect on CYP1A2 (unknown origin) up to 10 uM; type: ADME
T3 sequence (P05177 whole entry): T2 sequence (P05177 whole entry)

[30] = Half life in Beagle dog at 1 mg/kg, po; type: ADME, organism-based, Canis lupus familiaris; parameters: dose 1 mg/kg, route oral; conditions: in vivo; how it was run: as §1
[31] = Cmax in Sprague-Dawley rat at 1 mg/kg, iv and 1 mg/kg, po; type: ADME, organism-based; conditions: in vivo; how it was run: as §1
Rattus norvegicus [32] = assay: Analgesic activity in monoiodoacetic acid-induced joint pain rat model assessed as inhibition of differential weight bearing capacity at 5 mg/kg, po measured 2 hrs after compound dose on day 12 post MIA challenge relative to vehicle treated control; type: functional, organism-based; parameters: dose 5 mg/kg; how it was run: as §3
CYP3A4 = CYP3A4 (Homo sapiens, UniProt P08684); assay: Drug metabolism assessed as human CYP3A4-mediated oxidative compound turnover; type: ADME; conditions: recombinant enzyme, read-out: Drug metabolism; how it was run: as §5
Cytochrome P450 2C9 = Cytochrome P450 2C9 (Homo sapiens, UniProt P11712); assay: Effect on CYP2C9 (unknown origin) up to 10 uM; type: ADME
Chain of Cytochrome P450 2C9 (P11712 whole entry): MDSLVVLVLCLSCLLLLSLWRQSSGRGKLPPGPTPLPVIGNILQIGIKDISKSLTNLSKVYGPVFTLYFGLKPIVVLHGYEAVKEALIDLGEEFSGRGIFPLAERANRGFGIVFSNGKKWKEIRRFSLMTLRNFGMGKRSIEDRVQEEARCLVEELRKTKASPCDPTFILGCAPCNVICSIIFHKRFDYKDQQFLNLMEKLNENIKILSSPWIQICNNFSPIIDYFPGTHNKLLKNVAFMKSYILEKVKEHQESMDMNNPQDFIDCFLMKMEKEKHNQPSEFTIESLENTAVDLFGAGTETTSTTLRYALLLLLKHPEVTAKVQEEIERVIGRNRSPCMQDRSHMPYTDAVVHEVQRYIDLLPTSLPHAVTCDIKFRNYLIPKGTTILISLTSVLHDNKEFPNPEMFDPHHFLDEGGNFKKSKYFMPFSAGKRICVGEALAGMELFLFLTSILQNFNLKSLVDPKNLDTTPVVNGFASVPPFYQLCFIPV

Chain of Cannabinoid receptor 1 (P21554 whole entry): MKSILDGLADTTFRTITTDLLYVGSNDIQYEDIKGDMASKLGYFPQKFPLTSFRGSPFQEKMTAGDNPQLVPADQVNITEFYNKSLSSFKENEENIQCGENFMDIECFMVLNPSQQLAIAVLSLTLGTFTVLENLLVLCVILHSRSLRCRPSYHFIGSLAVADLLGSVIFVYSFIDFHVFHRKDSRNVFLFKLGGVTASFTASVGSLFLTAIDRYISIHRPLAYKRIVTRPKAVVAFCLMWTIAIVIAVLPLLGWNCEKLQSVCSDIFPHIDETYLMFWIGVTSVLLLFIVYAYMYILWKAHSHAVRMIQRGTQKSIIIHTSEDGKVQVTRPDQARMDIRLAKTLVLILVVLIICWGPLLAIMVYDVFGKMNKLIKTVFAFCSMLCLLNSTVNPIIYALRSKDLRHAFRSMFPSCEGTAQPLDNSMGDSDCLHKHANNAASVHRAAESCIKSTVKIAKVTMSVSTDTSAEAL
T1 sequence (P34972 whole entry): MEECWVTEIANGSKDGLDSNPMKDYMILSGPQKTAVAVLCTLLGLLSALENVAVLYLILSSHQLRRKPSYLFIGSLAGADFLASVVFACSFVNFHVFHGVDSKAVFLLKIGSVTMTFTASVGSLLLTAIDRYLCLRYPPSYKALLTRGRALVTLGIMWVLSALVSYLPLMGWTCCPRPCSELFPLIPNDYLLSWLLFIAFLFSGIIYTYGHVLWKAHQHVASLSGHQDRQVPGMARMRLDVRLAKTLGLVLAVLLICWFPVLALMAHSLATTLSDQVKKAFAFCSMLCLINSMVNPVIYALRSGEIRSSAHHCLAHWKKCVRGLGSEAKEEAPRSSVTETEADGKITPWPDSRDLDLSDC
Chain of Cytochrome P450 2D6 (P10635 whole entry): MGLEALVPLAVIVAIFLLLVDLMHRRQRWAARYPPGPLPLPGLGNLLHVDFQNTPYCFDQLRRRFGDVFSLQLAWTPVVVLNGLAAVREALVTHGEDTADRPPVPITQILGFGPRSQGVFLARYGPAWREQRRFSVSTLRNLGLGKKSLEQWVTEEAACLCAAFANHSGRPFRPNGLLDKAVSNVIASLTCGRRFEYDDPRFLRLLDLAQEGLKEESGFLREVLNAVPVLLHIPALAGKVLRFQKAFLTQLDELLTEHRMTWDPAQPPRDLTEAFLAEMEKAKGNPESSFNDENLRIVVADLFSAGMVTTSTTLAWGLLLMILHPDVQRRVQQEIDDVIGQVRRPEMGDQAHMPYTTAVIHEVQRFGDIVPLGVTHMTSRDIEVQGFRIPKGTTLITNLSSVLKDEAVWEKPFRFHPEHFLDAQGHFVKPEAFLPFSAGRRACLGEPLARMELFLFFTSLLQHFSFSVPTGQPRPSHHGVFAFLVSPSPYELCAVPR
Chain of Cytochrome P450 3A4 (P08684 whole entry): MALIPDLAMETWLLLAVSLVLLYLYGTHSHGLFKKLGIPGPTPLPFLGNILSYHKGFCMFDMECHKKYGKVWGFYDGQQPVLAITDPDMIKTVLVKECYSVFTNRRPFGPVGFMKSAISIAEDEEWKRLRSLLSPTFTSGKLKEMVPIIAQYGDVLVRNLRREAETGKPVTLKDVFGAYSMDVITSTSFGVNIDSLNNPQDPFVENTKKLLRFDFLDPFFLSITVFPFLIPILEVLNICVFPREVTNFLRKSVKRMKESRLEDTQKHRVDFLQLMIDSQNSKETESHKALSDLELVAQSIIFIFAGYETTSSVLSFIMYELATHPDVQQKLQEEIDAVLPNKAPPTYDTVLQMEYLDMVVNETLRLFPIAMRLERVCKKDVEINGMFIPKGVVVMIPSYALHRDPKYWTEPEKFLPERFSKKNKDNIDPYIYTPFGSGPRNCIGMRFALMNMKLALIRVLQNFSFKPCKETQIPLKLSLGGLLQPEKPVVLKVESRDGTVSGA
Chain of CYP3A4 (P08684 whole entry): as above
Chain of CYP2C9 (P11712 whole entry): as the sequence (P11712 whole entry) above

Cc1nc(N2CCN(C)CC2)c2nc(-c3ccccc3Cl)n([C@@H](C)CO)c2n1
metabolised at 0.5 h, 2 µM [1]: 60% | EC50 (Cannabinoid receptor 2 [2]): 12.5 nM | Efficacy (Cannabinoid receptor 2 [3]): 96.5% | metabolised at 0.5 h, 2 µM [4]: 79% | metabolised at 0.5 h, 2 µM [5]: 11% | EC50 (Cannabinoid receptor 1): > 100000 nM

COC(=O)NCCn1c(-c2ccccc2Cl)nc2c(N3CCN(C)CC3)nc(C)nc21
metabolised at 0.5 h, 2 µM [1]: 62% | metabolised at 0.5 h, 2 µM [4]: 25% | metabolised at 0.5 h, 2 µM [5]: 14%

CCN1CCN(c2nc(C)nc3c2nc(-c2ccccc2Cl)n3C(COC)COC)CC1
metabolised at 0.5 h, 2 µM [1]: 66% | EC50 (Cannabinoid receptor 2 [2]): 5 nM | Efficacy (Cannabinoid receptor 2 [3]): 69.3% | metabolised at 0.5 h, 2 µM [4]: 58% | metabolised at 0.5 h, 2 µM [5]: 35% | inhibition (Rattus norvegicus [6]): < 10% | EC50 (Cannabinoid receptor 1): > 100000 nM

Cc1nc(N2CCN(C)CC2)c2nc(-c3ccccc3Cl)n([C@H](C)CO)c2n1
metabolised at 0.5 h, 2 µM [1]: 42% | Vd [7]: 6 L/kg | inhibition (Rattus norvegicus [8]): inactive | EC50 (Cannabinoid receptor 2 [2]): 22.4 nM | inhibition (Rattus norvegicus [9]): Active | Activity (Cytochrome P450 3A4): Not Active | Drug excretion [10]: metabolite_detected | inhibition (Rattus norvegicus [11]): Active | clearance [12]: 38 mL/min/kg | ED50 (Rattus norvegicus [13]): 0.16 mg/kg | clearance [14]: 32 mL/min/kg | Cmax [15]: 43 ng/mL | Efficacy (Cannabinoid receptor 2 [3]): 81.8% | metabolised at 0.5 h, 2 µM [4]: 50% | metabolised at 0.5 h, 2 µM [5]: 22% | Activity (Cytochrome P450 2D6): Not Active | Activity (Rattus norvegicus [16]): Toxic | Drug excretion [17]: metabolite_detected | metabolised (CYP1A2): 80% | inhibition (Rattus norvegicus [6]): 20% | metabolised (CYP2C9): 80% | Activity (Rattus norvegicus [18]): Toxic | bioavailability [19]: 38% | Drug excretion [20]: metabolite_detected | solubility [21]: 1800 µg/mL (≈ 4.49 mM) | logP [22]: 3.1 | pKa [23]: 7.5 | permeability (MDCK): impermeable | half-life [24]: 2.3 h | bioavailability [25]: 23% | AUC [26]: 437 ng·h/mL | Drug excretion [27]: metabolite_detected | Vd [28]: 4 L/kg | AUC [29]: 514 ng·h/mL | EC50 (Cannabinoid receptor 1): > 100000 nM | Activity (Cytochrome P450 1A2): Not Active | half-life [30]: 1.7 h | Cmax [31]: 87 ng/mL | inhibition (Rattus norvegicus [32]): Active | metabolised (CYP3A4): 80% | Activity (Cytochrome P450 2C9): Not Active

Cc1nc(N2CCN(C)CC2)c2nc(-c3ccccc3Cl)n(CC(C)(C)O)c2n1
metabolised at 0.5 h, 2 µM [1]: 52% | EC50 (Cannabinoid receptor 2 [2]): 5.9 nM | Efficacy (Cannabinoid receptor 2 [3]): 85.4% | metabolised at 0.5 h, 2 µM [4]: 92% | metabolised at 0.5 h, 2 µM [5]: 24% | inhibition (Rattus norvegicus [6]): 83% | EC50 (Cannabinoid receptor 1): > 100000 nM
